Laboratory results as given in ChEMBL document CHEMBL2407028, “Discovery of novel oxazolidinedione derivatives as potent and selective mineralocorticoid receptor antagonists” (Bioorg Med Chem Lett, 2013).

What was measured:
[1] = target: T1, Mineralocorticoid receptor (Homo sapiens, UniProt P08235); experiment: Antagonist activity at human mineralocorticoid receptor assessed as inhibition of binding to coactivator peptide by NH Pro assay
T1 sequence (P08235 whole entry): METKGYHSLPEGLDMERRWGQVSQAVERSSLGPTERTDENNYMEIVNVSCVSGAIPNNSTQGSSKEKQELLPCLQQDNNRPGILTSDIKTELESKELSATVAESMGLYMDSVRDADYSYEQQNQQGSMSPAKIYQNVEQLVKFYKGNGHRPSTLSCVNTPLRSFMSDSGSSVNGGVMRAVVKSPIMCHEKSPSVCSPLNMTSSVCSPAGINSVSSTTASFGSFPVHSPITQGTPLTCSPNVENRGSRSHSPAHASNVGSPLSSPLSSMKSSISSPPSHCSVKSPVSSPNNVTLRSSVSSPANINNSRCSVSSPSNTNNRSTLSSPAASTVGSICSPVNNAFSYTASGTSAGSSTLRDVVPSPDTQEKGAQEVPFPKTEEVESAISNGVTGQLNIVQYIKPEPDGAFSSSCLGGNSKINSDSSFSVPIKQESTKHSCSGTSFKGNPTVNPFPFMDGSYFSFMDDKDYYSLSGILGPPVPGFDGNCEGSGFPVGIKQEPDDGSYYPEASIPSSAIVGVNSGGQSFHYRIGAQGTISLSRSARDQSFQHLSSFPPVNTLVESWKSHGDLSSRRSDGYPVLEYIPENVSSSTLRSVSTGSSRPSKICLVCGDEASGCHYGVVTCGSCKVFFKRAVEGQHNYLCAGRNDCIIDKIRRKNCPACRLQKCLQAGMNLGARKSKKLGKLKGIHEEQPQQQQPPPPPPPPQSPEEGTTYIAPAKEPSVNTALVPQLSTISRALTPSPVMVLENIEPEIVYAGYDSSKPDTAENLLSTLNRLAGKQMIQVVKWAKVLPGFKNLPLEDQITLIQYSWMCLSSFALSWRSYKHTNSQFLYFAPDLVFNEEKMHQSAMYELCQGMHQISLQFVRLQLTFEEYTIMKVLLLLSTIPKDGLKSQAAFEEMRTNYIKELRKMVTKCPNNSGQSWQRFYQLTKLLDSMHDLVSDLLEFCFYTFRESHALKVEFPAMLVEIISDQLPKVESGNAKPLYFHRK

Estrogen receptor beta = Estrogen receptor beta (Homo sapiens, UniProt Q92731); experiment: Agonist activity at estrogen receptor beta (unknown origin) by NH Pro assay
Estrogen receptor [2] = target: T2, Estrogen receptor (Homo sapiens, UniProt P03372); experiment: Agonist activity at estrogen receptor alpha (unknown origin) by NH Pro assay
T2 sequence (P03372 whole entry): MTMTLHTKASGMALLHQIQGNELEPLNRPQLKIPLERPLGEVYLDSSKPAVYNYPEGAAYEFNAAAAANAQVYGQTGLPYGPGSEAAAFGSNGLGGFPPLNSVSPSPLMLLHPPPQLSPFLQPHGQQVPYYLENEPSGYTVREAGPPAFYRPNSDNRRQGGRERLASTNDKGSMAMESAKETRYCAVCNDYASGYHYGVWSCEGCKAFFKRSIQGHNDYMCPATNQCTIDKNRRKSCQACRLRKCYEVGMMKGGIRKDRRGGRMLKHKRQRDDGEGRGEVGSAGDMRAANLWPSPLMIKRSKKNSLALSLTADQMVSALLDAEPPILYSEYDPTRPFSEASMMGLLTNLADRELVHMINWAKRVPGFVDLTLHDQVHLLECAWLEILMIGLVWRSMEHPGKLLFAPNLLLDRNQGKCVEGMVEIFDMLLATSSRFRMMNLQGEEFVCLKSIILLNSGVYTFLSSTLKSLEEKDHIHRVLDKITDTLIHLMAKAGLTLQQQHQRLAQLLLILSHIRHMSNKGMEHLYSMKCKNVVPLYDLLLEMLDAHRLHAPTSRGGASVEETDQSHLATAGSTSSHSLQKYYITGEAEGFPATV

[3] = Cmax in rat at 1 mg/kg, iv and 1 mg/lg, po; type: ADME, organism-based; set-up: dose 1 mg/kg, route oral; conditions: in vivo
Procedure, shortened: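 Rats dosed at 1 mg/kg iv (n = 2) or 1 mg/kg po (n = 3), formulated at 1 mg/mL in PEG 200:water (70:30). Blood concentrations measured by LC/MS/MS after protein precipitation with acetonitrile.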

Androgen receptor = target: T3, Androgen receptor (Homo sapiens, UniProt P10275); experiment: Agonist activity at androgen receptor (unknown origin) by NH Pro assay
T3 sequence (P10275 whole entry): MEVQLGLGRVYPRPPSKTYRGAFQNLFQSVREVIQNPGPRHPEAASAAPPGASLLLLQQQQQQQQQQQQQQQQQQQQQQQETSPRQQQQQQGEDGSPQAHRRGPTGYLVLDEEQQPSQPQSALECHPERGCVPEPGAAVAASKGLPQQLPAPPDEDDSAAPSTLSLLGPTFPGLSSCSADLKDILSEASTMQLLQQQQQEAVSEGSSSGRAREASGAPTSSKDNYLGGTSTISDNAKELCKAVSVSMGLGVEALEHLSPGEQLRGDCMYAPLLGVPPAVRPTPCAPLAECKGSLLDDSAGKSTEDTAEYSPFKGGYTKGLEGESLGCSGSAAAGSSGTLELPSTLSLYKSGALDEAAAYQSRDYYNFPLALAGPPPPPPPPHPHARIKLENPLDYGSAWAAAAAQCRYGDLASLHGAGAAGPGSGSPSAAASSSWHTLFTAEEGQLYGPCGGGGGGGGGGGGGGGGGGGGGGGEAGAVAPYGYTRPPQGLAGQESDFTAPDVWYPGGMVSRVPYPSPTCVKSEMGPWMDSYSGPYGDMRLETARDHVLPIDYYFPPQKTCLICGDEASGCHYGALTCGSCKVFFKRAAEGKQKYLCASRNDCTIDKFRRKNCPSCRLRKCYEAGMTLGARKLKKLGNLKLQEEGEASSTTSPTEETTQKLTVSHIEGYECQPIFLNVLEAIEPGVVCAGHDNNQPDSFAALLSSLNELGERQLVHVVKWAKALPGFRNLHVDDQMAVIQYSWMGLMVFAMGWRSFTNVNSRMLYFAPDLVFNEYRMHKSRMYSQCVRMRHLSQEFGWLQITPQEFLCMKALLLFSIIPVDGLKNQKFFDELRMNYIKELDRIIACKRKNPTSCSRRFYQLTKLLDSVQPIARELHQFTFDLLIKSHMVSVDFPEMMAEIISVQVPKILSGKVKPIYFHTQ

Estrogen receptor [4] = target: T2, Estrogen receptor; experiment: Antagonist activity at estrogen receptor alpha (unknown origin) by NH Pro assay

Estrogen receptor beta, sequence (Q92731 whole entry): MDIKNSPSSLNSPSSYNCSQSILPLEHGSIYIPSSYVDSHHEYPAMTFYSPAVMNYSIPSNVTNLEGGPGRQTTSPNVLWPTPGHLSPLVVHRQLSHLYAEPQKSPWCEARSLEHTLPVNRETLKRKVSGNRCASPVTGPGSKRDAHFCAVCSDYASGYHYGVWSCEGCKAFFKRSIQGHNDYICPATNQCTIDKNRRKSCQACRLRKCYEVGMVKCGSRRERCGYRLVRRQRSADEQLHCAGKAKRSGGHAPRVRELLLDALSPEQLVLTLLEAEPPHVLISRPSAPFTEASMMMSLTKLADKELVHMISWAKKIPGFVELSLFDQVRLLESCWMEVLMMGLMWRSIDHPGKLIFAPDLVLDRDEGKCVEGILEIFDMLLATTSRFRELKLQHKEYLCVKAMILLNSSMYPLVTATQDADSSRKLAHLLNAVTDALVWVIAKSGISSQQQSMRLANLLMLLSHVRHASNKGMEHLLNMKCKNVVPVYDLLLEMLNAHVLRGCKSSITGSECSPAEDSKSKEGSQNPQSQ

| IC50 [1] [µM] | EC50 (Estrogen receptor beta) [µM] | EC50 (Estrogen receptor [2]) [µM] | Cmax [3] [nM] | EC50 (Androgen receptor) [µM] | IC50 (Estrogen receptor [4]) [µM] | SMILES |
| --- | --- | --- | --- | --- | --- | --- |
| 0.033 | > 20 | > 20 | 98 | > 20 | 17 | COc1cc(CNC(=O)[C@@]2(Cc3ccccc3)OC(=O)N([C@@H]3CCc4ccccc43)C2=O)cc(OC)c1 |
| 0.18 | > 20 | > 20 | 120 | > 20 | 7.3 | C[C@H](c1ccc(F)cc1)N1C(=O)O[C@](Cc2ccc(F)cc2)(C(=O)NCc2ccc(Cl)c(Cl)c2)C1=O |
